Values joined by “and” are separate entries in the source; they are usually repeats but may differ in a detail not shown here. Identical values can stand only once.
What was measured:
HEK-293T = assay: Multiplex assay against HEK293T; assay type: toxicity, cell-based; conditions: human, number of replicates 2
Summary of the method: (§1)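 On a CQ1 microscope at 37°C and 5% CO2, live cells were imaged after compound addition. They had been stained at seeding with Hoechst33342, BioTracker Green Microtubule Cytoskeleton Dye, MitoTracker Red and Annexin V Alexa Fluor 680. CellPathfinder machine-learning gating assigned cells to Hoechst high-intensity objects or normal cells, normal cells to healthy, pyknosed or fragmented nuclei, and pyknosed cells to mitotic or apoptotic. Tubulin, mitochondrial-mass and membrane-permeability phenotypes are per cents of healthy-nucleus cells.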

U2OS = assay: Multiplex assay against U2OS; assay type: toxicity, cell-based; conditions: human, number of replicates 2; summary of the method: as §1
[1] = 24 h, 1 µM, compound concentration 1 uM
[2] = 24 h, 10 µM, compound concentration 10 uM
[3] = 48 h, 1 µM, compound concentration 1 uM
[4] = 48 h, 10 µM, compound concentration 10 uM
[5] = 12 h, 1 µM, compound concentration 1 uM
[6] = 12 h, 10 µM, compound concentration 10 uM

With `COc1cc(Nc2cnc(C#N)c(O[C@H](C)CN(C)C)n2)ncc1-c1cnn(C)c1` the “Population Hoechst High Intensity Objects (%)” value (HEK-293T; [1]) was 8% and 7%, the “Population Membrane Permeable-Phenotype (%)” value (HEK-293T; [1]) was 4% and the “Population Mitochondria Different-Phenotype (%)” value (HEK-293T; [1]) was 11% and 14%. The “Population Mitotic Cells (%)” value (HEK-293T; [1]) was 71% and 73%, the “Population Normal (%)” value (HEK-293T; [1]) was 91% and 92% and the “Population Pyknosed Nuclei (%)” value (HEK-293T; [1]) was 9% and 13%. For the same compound, the “Population Tubulin-Different-Phenotype (%)” value (HEK-293T; [1]) was 46% and 41%, the “Total Cell Count” value (HEK-293T; [1]) was 801 and 735 and the “Population Apoptotic (%)” value (HEK-293T; [2]) was 63% and 69%. For the same compound, the “Population Fragmented Nuclei (%)” value (HEK-293T; [2]) was 2% and 3%, the “Population Healthy Nuclei (%)” value (HEK-293T; [2]) was 76% and 78% and the “Population Hoechst High Intensity Objects (%)” value (HEK-293T; [2]) was 9% and 10%. For the same compound, the “Population Membrane Permeable-Phenotype (%)” value (HEK-293T; [2]) was 3% and 4%, the “Population Mitochondria Different-Phenotype (%)” value (HEK-293T; [2]) was 47% and 42% and the “Population Mitotic Cells (%)” value (HEK-293T; [2]) was 36% and 30%. For the same compound, the “Population Normal (%)” value (HEK-293T; [2]) was 90% and 89%, the “Population Pyknosed Nuclei (%)” value (HEK-293T; [2]) was 20% and 18% and the “Population Tubulin-Different-Phenotype (%)” value (HEK-293T; [2]) was 85% and 82%. The “Total Cell Count” value (HEK-293T; [2]) was 524 and 415, the “Population Apoptotic (%)” value (HEK-293T; [3]) was 31% and 47% and the “Population Fragmented Nuclei (%)” value (HEK-293T; [3]) was 9% and 7%. For the same compound, the “Population Healthy Nuclei (%)” value (HEK-293T; [3]) was 79% and 80%, the “Population Hoechst High Intensity Objects (%)” value (HEK-293T; [3]) was 9% and 8% and the “Population Membrane Permeable-Phenotype (%)” value (HEK-293T; [3]) was 6% and 8%. For the same compound, the “Population Mitochondria Different-Phenotype (%)” value (HEK-293T; [3]) was 8% and 11%, the “Population Mitotic Cells (%)” value (HEK-293T; [3]) was 68% and 52% and the “Population Normal (%)” value (HEK-293T; [3]) was 90% and 91%. The “Population Pyknosed Nuclei (%)” value (HEK-293T; [3]) was 10% and 12%, the “Population Tubulin-Different-Phenotype (%)” value (HEK-293T; [3]) was 39% and 46% and the “Total Cell Count” value (HEK-293T; [3]) was 1105 and 1012. For the same compound, the “Population Apoptotic (%)” value (HEK-293T; [4]) was 71% and 67%, the “Population Fragmented Nuclei (%)” value (HEK-293T; [4]) was 3% and the “Population Healthy Nuclei (%)” value (HEK-293T; [4]) was 44% and 52%. The “Population Hoechst High Intensity Objects (%)” value (HEK-293T; [4]) was 12% and 11%, the “Population Membrane Permeable-Phenotype (%)” value (HEK-293T; [4]) was 4% and the “Population Mitochondria Different-Phenotype (%)” value (HEK-293T; [4]) was 69% and 77%. For the same compound, the “Population Mitotic Cells (%)” value (HEK-293T; [4]) was 28% and 32%, the “Population Normal (%)” value (HEK-293T; [4]) was 87% and 88% and the “Population Pyknosed Nuclei (%)” value (HEK-293T; [4]) was 52% and 43%. For the same compound, the “Population Tubulin-Different-Phenotype (%)” value (HEK-293T; [4]) was 81% and 89%, the “Total Cell Count” value (HEK-293T; [4]) was 374 and 473 and the “Population Apoptotic (%)” value (U2OS; [5]) was 100% and 59%. The “Population Healthy Nuclei (%)” value (U2OS; [5]) was 63% and 83%, the “Population Hoechst High Intensity Objects (%)” value (U2OS; [5]) was 0% and the “Population Mitochondria Different-Phenotype (%)” value (U2OS; [5]) was 8% and 2%. The “Population Normal (%)” value (U2OS; [5]) was 100%, the “Population Pyknosed Nuclei (%)” value (U2OS; [5]) was 10% and 11% and the “Population Tubulin-Different-Phenotype (%)” value (U2OS; [5]) was 75% and 63%. The “Population Apoptotic (%)” value (U2OS; [6]) was 88% and 56%, the “Population Healthy Nuclei (%)” value (U2OS; [6]) was 39% and 74% and the “Population Hoechst High Intensity Objects (%)” value (U2OS; [6]) was 0%. For the same compound, the “Population Mitochondria Different-Phenotype (%)” value (U2OS; [6]) was 6% and 8%, the “Population Normal (%)” value (U2OS; [6]) was 100% and the “Population Pyknosed Nuclei (%)” value (U2OS; [6]) was 21% and 15%. The “Population Tubulin-Different-Phenotype (%)” value (U2OS; [6]) was 25% and 32%, the “Population Apoptotic (%)” value (U2OS; [1]) was 50% and 76% and the “Population Healthy Nuclei (%)” value (U2OS; [1]) was 67% and 86%. The “Population Hoechst High Intensity Objects (%)” value (U2OS; [1]) was 0%, the “Population Membrane Permeable-Phenotype (%)” value (U2OS; [1]) was 0% and 2% and the “Population Mitochondria Different-Phenotype (%)” value (U2OS; [1]) was 0%. The “Population Mitotic Cells (%)” value (U2OS; [1]) was 50% and 24%, the “Population Normal (%)” value (U2OS; [1]) was 100% and the “Population Pyknosed Nuclei (%)” value (U2OS; [1]) was 10% and 8%. The “Population Tubulin-Different-Phenotype (%)” value (U2OS; [1]) was 81% and 72%, the “Population Apoptotic (%)” value (U2OS; [2]) was 87% and 64% and the “Population Fragmented Nuclei (%)” value (U2OS; [2]) was 33% and 11%. For the same compound, the “Population Healthy Nuclei (%)” value (U2OS; [2]) was 37% and 67%, the “Population Hoechst High Intensity Objects (%)” value (U2OS; [2]) was 6% and 2% and the “Population Mitochondria Different-Phenotype (%)” value (U2OS; [2]) was 20% and 9%. For the same compound, the “Population Mitotic Cells (%)” value (U2OS; [2]) was 12% and 35%, the “Population Normal (%)” value (U2OS; [2]) was 93% and 97% and the “Population Pyknosed Nuclei (%)” value (U2OS; [2]) was 29% and 20%. For the same compound, the “Population Tubulin-Different-Phenotype (%)” value (U2OS; [2]) was 60% and 44%, the “Population Apoptotic (%)” value (U2OS; [3]) was 66% and 62% and the “Population Healthy Nuclei (%)” value (U2OS; [3]) was 55% and 83%. The “Population Hoechst High Intensity Objects (%)” value (U2OS; [3]) was 0%, the “Population Membrane Permeable-Phenotype (%)” value (U2OS; [3]) was 2% and the “Population Mitochondria Different-Phenotype (%)” value (U2OS; [3]) was 0%. The “Population Mitotic Cells (%)” value (U2OS; [3]) was 33% and 37%, the “Population Normal (%)” value (U2OS; [3]) was 100% and 99% and the “Population Pyknosed Nuclei (%)” value (U2OS; [3]) was 28% and 12%. The “Population Tubulin-Different-Phenotype (%)” value (U2OS; [3]) was 94% and 74%, the “Population Apoptotic (%)” value (U2OS; [4]) was 100% and 85% and the “Population Fragmented Nuclei (%)” value (U2OS; [4]) was 31% and 20%. The “Population Healthy Nuclei (%)” value (U2OS; [4]) was 20% and 46%, the “Population Hoechst High Intensity Objects (%)” value (U2OS; [4]) was 3% and 0% and the “Population Membrane Permeable-Phenotype (%)” value (U2OS; [4]) was 16% and 7%. For the same compound, the “Population Mitochondria Different-Phenotype (%)” value (U2OS; [4]) was 16% and 10%, the “Population Mitotic Cells (%)” value (U2OS; [4]) was 0% and 14% and the “Population Normal (%)” value (U2OS; [4]) was 96% and 99%. For the same compound, the “Population Pyknosed Nuclei (%)” value (U2OS; [4]) was 48% and 33% and the “Population Tubulin-Different-Phenotype (%)” value (U2OS; [4]) was 50% and 59%.

— ChEMBL document CHEMBL5303300, “EUbOPEN Chemogenomics Library - Multiplex” (2023)
